Screens (PubChem)
A selection: hits, their analogues and other compounds. The true share with any hit is near 2.4%.
ANO1 activ = activates or potentiates the mouse TMEM16A chloride channel; Q8BHY3; HEK293 TMEM16A/YFP-H148Q/I152L, iodide quench fluorescence; hits give low values; B-score at 10 µM; 340,000 tested, 0.3% active; AID 623877;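 active = fluorescence-ratio B-score plate-corrected deviation score at least 3 library SD below zero, with starting fluorescence score within 5 deviations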;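 also: channel opened by trigger with iodide after compound preincubation; score built on the fluorescence ratio of max minus min over baseline; more negative score means more quench and so TMEM16A activation or potentiation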
Target sequence (Q8BHY3 whole entry, looked up): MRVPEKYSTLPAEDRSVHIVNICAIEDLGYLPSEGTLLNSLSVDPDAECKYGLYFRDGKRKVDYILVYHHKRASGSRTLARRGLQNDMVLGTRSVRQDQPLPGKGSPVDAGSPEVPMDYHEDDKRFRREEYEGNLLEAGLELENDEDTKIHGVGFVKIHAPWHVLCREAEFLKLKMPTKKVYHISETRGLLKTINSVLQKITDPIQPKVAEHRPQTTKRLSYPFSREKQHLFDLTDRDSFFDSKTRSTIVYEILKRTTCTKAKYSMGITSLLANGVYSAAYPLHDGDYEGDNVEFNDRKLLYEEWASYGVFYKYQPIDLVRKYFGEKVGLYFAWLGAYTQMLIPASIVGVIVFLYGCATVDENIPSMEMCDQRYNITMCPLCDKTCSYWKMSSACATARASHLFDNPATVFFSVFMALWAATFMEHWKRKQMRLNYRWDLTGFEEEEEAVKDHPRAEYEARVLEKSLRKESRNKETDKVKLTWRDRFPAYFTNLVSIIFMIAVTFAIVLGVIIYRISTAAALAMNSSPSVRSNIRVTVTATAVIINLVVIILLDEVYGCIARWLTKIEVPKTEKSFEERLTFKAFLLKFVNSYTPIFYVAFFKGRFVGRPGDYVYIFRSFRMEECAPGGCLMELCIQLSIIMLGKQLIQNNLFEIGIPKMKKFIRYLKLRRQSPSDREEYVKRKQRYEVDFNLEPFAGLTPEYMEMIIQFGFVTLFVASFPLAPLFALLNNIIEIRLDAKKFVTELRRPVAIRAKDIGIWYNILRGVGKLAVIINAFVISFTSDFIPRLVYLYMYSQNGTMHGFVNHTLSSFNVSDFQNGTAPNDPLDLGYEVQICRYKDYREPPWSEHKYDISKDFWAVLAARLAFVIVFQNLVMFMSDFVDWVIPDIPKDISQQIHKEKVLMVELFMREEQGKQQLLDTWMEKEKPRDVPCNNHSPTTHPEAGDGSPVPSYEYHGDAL
Apaf-1 inh = inhibitors of human Apaf-1 apoptosome | 330,000 tested, 0.71% active | O14727 | AID 489030 | inhibition, % at 20 µM | reconstituted apoptosome caspase-3 activity, DEVD-Rh110 fluorescence; active = inhibition of at least 40% at 20 µM;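 also: plate controls were DMSO wells for no effect and DEVD-CHO caspase inhibitor wells for full effect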
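Material: reconstituted apoptosome with Apaf-1, cytochrome c, caspase-9, procaspase-3, dATP. Technique: Rh110 fluorescence intensity. Buffer or medium: pH 7.5 Hepes buffer with CHAPS, BSA, DTT. Times: 30 min plus 50 min, RT.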
FID counter = displaces DNA intercalator in HCV helicase counter-screen; inhibition, % at 7.9 µM; AID 1845; DNA fluorescent intercalator displacement, fluorescence; 290,000 tested, 0.17% active; in the data active = inhibition above about 37%;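 also: 0% = vehicle and 100% = reference compound; higher means more ethidium bromide displaced from hairpin DNA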
UBC13 polyUb = inhibitors of human UBC13 polyubiquitin chain formation; TR-FRET; inhibition, % at 20 µM; AID 485273; P61088; 330,000 tested, 0.47% active; in the data active = inhibition above about 45%, passing the limit was not always enough; inconclusive = no clear call, values can overlap the other calls
TMEM16A inh = mouse TMEM16A channel inhibition, primary screen | normalized B-score (activity score, 25-100; higher = stronger inhibition) at 10 µM | HEK293 TMEM16A/YFP iodide influx fluorescence, ionomycin | 310,000 tested, 1.2% active | AID 588511 | Q8BHY3;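 active = ratio plate-corrected score three or more library SD toward inhibition, starting fluorescence score within five deviations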;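 also: score derived from kinetic fluorescence span divided by baseline fluorescence per well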
Casp3 counter = caspase-3 inhibition (UBC13 counter-screen); shares compounds with UBC13 polyUb; Recombinant caspase-3, Caspase-Glo 3/7 luminescence, 60 min; inhibition, % at 20 µM; 1,400 tested, 4% active; AID 488856;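 active = mean inhibition across replicates above about 26%, limit read from the data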;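 also: plate controls were DMSO with caspase-3 for no effect and DMSO wells lacking enzyme for full effect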
UBC13 confirm = human UBC13 polyubiquitin inhibition, confirmed. inhibition, % at 10 µM. shares compounds with UBC13 polyUb. AID 488859. 1,400 tested, 68% active. UBC13 polyubiquitination, TR-FRET, biochemical; in the data active = inhibition above about 45%; inconclusive = no clear call, values can overlap the other calls
Active calls of the source: *; i = inactive; ? = inconclusive; nt = no result shown.

SMILES	ANO1 activ	Apaf-1 inh	FID counter	UBC13 polyUb	TMEM16A inh	Casp3 counter	UBC13 confirm
CN(C)c1ccc(-c2c(-c3ccc4c(c3)OCO4)noc2-c2ccsc2)cn1	i	34	-12	-25	i	nt	nt
CC(C)(C)OC(=O)[C@H](CCCCN)NC(=O)c1[nH]cnc1C(=O)N[C@@H](Cc1ccccc1)C(=O)OCc1ccccc1	i	65*	nt	72*	nt	2	69*
CC[n+]1c(/C=C/N(C)c2ccccc2)n(-c2ccccc2)c2ccc(-c3nc4ccccc4s3)cc21	i	82*	41*	84*	i	1	98*
CCN(CC)CCOc1ccc(/C(=C(\Cl)c2ccccc2)c2ccccc2)cc1	i	66*	nt	74*	i	-2	81*
O=C(Nc1ccc(Cl)c(Cl)c1)c1csc(-c2ccccc2)n1	i	19	0	-11	i	nt	nt
COc1ccc(S(=O)(=O)N2CCCOC2CNC(=O)C(=O)NCCCn2ccnc2)cc1OC (configuration not stated)	i	-9	1	3	i	nt	nt
COc1ccccc1NS(=O)(=O)c1cccc(C(=O)N/N=C/c2c(CO)cnc(C)c2O)c1	i	-3	nt	72*	nt	1	19
Cc1ccc(C(=O)COC(=O)c2ccco2)cc1C	i	5	-20	6	i	nt	nt
Cc1cc(=O)n2nc(N3CCCC(C(=O)N4CCc5ccccc54)C3)sc2n1 (configuration not stated)	i	-1	-29	-1	i	nt	nt
C=CCOc1ccccc1CN(C(=O)CCl)c1ccc2c(c1)OCO2	i	16	-20	8	i	nt	nt
COc1cc(NC(=O)c2cc3ccccc3cc2O)c(OC)cc1Cl	i	18	2	11	i	nt	nt
Cc1ccc(NC(=O)Cn2cc(C(=O)C3CC3)c3ccccc32)c(C)c1	i	14	-5	3	i	nt	nt
CCCCCCOc1ccc(/C(C)=N/NC2=NCCN2)cc1	i	38	23	60*	i	-3	85*
CCCN(CCC)CCCNC(=O)c1cc2c(=O)n(CC)c3ccccc3c2s1	i	6	10	47*	i	-4	35
O=S(=O)(Nc1nc2ccccc2nc1NCc1ccco1)c1ccc(Cl)cc1	i	2	-23	-1	i	nt	nt
O=S(=O)(c1ccc(Br)s1)N1CCN(c2ccc(F)cc2)CC1	i	13	-13	-8	i	nt	nt
CCNC(=O)N(C)C[C@H]1N[C@@](CC)(C(=O)OC)[C@H]2C(=O)N(Cc3ccccc3)C(=O)[C@@H]12	i	-7	nt	2	nt	nt	nt
N#Cc1ccccc1S(=O)(=O)N1CCN(C(=O)[C@@H]2CCCN2C(=O)c2cccs2)CC1	i	12	nt	-6	nt	nt	nt
COc1ccc(Nc2cc(Nc3cc(OC)c(OC)c(OC)c3)ncn2)cc1	i	0	-28	55*	i	-1	58*
COc1ccccc1C(=O)Nc1c2c(nn1-c1cccc(C)c1C)CS(=O)(=O)C2	i	-13	-12	46*	i	-2	41
CCOC(=O)c1ccc(NC(=O)c2nc[nH]c2C(=O)NCC(=O)OC(C)(C)C)cc1	i	25	nt	52*	i	-2	28
COc1ccc(-c2noc(CCC(=O)NCC3CCN(Cc4cccc(C)c4)CC3)n2)cc1	i	6	13	54*	i	3	49*
Cc1ccc(C(C(=O)NCC2CCCO2)N(C(=O)c2snc(C(N)=O)c2N)c2ccccc2F)o1 (configuration not stated)	i	9	-40	47*	i	0	30
CC(C)OC(=O)CSc1nc(Cc2cccs2)nc2ccccc12	i	23	-28	6	i	nt	nt
